Data set [1] concerns Osteoblast. Description: Induction of osteogenesis in rat calvaria-derived primary osteoblasts assessed as increase in ALP activity after 48 hrs by bradford assay relative to control. In kind it is functional, cell-based. The method in brief: (§1)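 Primary rat calvarial osteoblasts (2 × 10^3 cells) seeded and exposed to graded compound concentrations for 48 h; BMP-2 as positive control, vehicle as control. ALP measured with p-nitrophenylphosphate substrate, read at 405 nm, normalized to total protein by Bradford assay. Three independent experiments, six replicates per point; mean ± SEM, one-way ANOVA versus control.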

Data set [2] relates to Bone marrow cell. Description: Induction of mineralization in rat femur-derived bone marrow cells at 100 pM after 21 days by Alizarin Red S staining. In kind it is functional, cell-based. The method in brief:
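Rat bone marrow cells (2 × 10^5) seeded and incubated 21 days with 100 pM compound; cells fixed, stained with alizarin red-S, dye extracted and optical density measured colorimetrically. Four independent experiments in triplicate; mean ± SEM versus control.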

Data set [3] concerns Osteoblast. Description: Induction of osteogenesis in rat calvaria-derived primary osteoblasts assessed as increase in ALP activity at 100 pM after 48 hrs by bradford assay relative to control. In kind it is functional, cell-based. The method in brief:
as §1

The nature of data set [4]: Cytotoxicity against rat calvaria-derived primary osteoblasts assessed as cell viability by MTT assay. Format: cell-based. The following applies: osteoblast. (In general: Tetrazolium dyes change colour on reduction, which living cells bring about.)
Data set [5] has as its system Osteoblast. Description: Induction of osteogenesis in rat calvaria-derived primary osteoblasts assessed as increase in Col1 mRNA level at 100 pM after 48 hrs by quantitative PCR analysis. Format: functional, cell-based. In outline: (§2)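 Primary rat calvarial osteoblasts treated 48 h at 100 pM; BMP-2, Col1 and runx2 transcript levels quantified by qPCR (optimized protocol). Four independent experiments in triplicate per treatment point; mean ± SEM compared with control.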

For data set [6], the system named is Osteoblast. Description: Induction of osteogenesis in rat calvaria-derived primary osteoblasts assessed as increase in BMP2 mRNA level at 100 pM after 48 hrs by quantitative PCR analysis. Format: functional, cell-based. In outline: as §2
In data set [7] the test system is Osteoblast. Description: Induction of osteogenesis in rat calvaria-derived primary osteoblasts assessed as increase in ALP activity at 10 pM after 48 hrs by bradford assay relative to control. In kind it is functional, cell-based. The method in brief: as §1
Data set [8] has as its system Osteoblast. Description: Induction of osteogenesis in rat calvaria-derived primary osteoblasts assessed as increase in ALP activity at 1 nM to 1 uM after 48 hrs by bradford assay relative to control. In kind it is functional, cell-based. In outline:
as §1

In data set [9] the test system is Osteoblast. Description: Induction of osteogenesis in rat calvaria-derived primary osteoblasts assessed as increase in runx2 mRNA level at 100 pM after 48 hrs by quantitative PCR analysis. In kind it is functional, cell-based. In outline:
as §2

Each structure is given as a SMILES string. The source made the active and inactive calls. The calls are words filed in the database; no cut-off is given here.

Take `C=C[C@@](C)(CCC=C(C)C)O[C@@H]1O[C@H](CO[C@@H]2O[C@@H](C)[C@H](O)[C@@H](O)[C@H]2O)[C@@H](O)[C@H](O)[C@H]1O`: the outcome in [1] was inactive.
On the same count and under the same terms, the value for `CC1=CC(=O)CC(C)(C)[C@H]1/C=C/[C@H](C)O[C@@H]1O[C@H](CO)[C@@H](O)[C@H](O)[C@H]1O` was “inactive”; that for `C[C@@H]1O[C@@H](O[C@H]2[C@H](Oc3cc(O)c4c(=O)cc(-c5ccc(O)c(O)c5)oc4c3)O[C@H](CO)[C@@H](O)[C@@H]2O)[C@H](O)[C@H](O)[C@H]1O` was “inactive”.
Same read-out and setting: the value for `O=c1cc(-c2ccc(O)c(O)c2)oc2cc(O[C@@H]3O[C@H](CO)[C@@H](O)[C@H](O)[C@H]3O)cc(O)c12` was “inactive”.
Same read-out and setting: as for `O=c1cc(-c2cccc(O)c2)oc2cc(O)c(O[C@@H]3O[C@H](CO)[C@@H](O)[C@H](O)[C@H]3O)c(O)c12`, the entry is “inactive”.
`COc1cc(C(O)C(O)CO)ccc1Oc1ccc(-c2cc(=O)c3c(O)cc(O)cc3o2)cc1O` (centres undefined) [PTEROSPERMIN A]: the outcome in data set [2], in [3], in data set [5], in data set [6], in data set [7] and in data set [9] was Active. The Activity entry in [4] is listed as “Non-toxic”. In data set [8], the outcome was inactive.
In the case of `O=C1OC(O)C=C1O` (centres undefined) [PTEROSPERMIN C], the outcome in data set [2], in data set [3], in data set [5], in data set [6], in data set [7] and in data set [9] was Active. The Activity result in [4] is recorded as “Non-toxic”. Also, the outcome in data set [8] was inactive.
Consider `O=C(/C=C/c1ccc(O)cc1)OC[C@H]1O[C@@H](Oc2c(-c3ccc(O)cc3)oc3cc(O)cc(O)c3c2=O)[C@H](O)[C@@H](O)[C@@H]1O` [TILIROSIDE], for which the outcome in data set [2], in [3], in data set [5], in data set [6], in [7] and in [9] was Active. Also, in data set [4], the Activity entry was “Non-toxic”. In addition, in [8], the outcome was inactive.

Source of the values: ChEMBL document CHEMBL1806378, “Osteogenic constituents from Pterospermum acerifolium Willd. flowers” (Bioorg Med Chem Lett, 2011).
